Sampled rows, rich in hits. Any-hit rate of the full collection: about 3.8%.
KCNQ1 inh: inhibitors of human KCNQ1 channel, primary screen, cell-based, thallium flux, high-throughput; Potassium voltage-gated channel subfamily KQT member 1 (Homo sapiens), P51787; B-score at 10 µM; 310,000 compounds, 1.3% hits; CHO-K1 KCNQ1, FluxOR thallium flux fluorescence; stronger effect = higher value;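 active = compounds whose thallium flux B-score, printed positive for inhibition, exceeds three library SD while starting fluorescence stays within three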;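 also: channel opened by potassium depolarization with thallium stimulus after 20 min compound exposure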
KCNK9 block: KCNK9 potassium channel inhibitors, primary screen, HEK293 cells, thallium flux | FluxOR thallium flux fluorescence; stronger effect = lower value | 310,000 compounds, 1.2% hits | AID 488922, 2010 | B-score at 10 µM;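 active = ratio B-score over 3 SD below the library mean, with starting fluorescence within 5 SD of its mean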;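 also: negative B-score means less thallium flux so channel inhibition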
hERG rescue: hERG rescue from dofetilide block, primary screen, cell-based, CHO-hERG, FluxOR thallium flux, dofetilide IC70; Voltage-gated inwardly rectifying potassium channel KCNH2 (Homo sapiens), Q12809; dofetilide IC70 present; activation (rescue from dofetilide block), less the hit threshold, % at 10 µM; 310,000 compounds, 0.51% hits; AID 1511, 2009;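 active = activation above the mean of controls blocked by dofetilide plus 5 SD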;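 also: thallium influx through hERG after potassium depolarization seen as dye fluorescence rise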
KCNQ1 pot: potentiators or activators of KCNQ1 channel, primary screen, cell-based, thallium flux, high-throughput; Potassium voltage-gated channel subfamily KQT member 1 (Homo sapiens), P51787; 310,000 compounds, 0.35% hits; AID 2648, 2010; B-score at 10 µM; CHO-K1 KCNQ1, thallium flux FluxOR fluorescence; stronger effect = higher value;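 active = fluorescence ratio B-score, a plate-corrected score, at least three library SD, with initial intensity B-score within 5 SD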
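Assay system: CHO-K1 cells stably expressing KCNQ1; Medium: assay buffer with matched DMSO; Also added: K+/Tl+ depolarizing stimulus; Dosing: single dose; Timing: dye 90 min, compound 20 min, room temperature; Measured by: kinetic FluxOR thallium fluorescence, 10-s 1-Hz baseline, 110-s post-stimulus read; Read-out: peak-minus-minimum fluorescence over initial fluorescence, negative-control normalized, B-scored.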
Kir21 block: inhibitors of mouse Kir2.1 inward-rectifier potassium channel; Inward rectifier potassium channel 2 (Mus musculus), P35561; HEK293-Kir2.1, FluxOR thallium flux fluorescence; stronger effect = lower value; B-score at 10 µM; 310,000 compounds, 0.85% hits; AID 1672, 2009;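 active = fluorescence ratio B-score at or below minus 3 SD of library scores, with starting-brightness B-score within 2 SD, cut at about -4.2 in these data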;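 also: channel flux triggered by added potassium and thallium sulfate stimulus; B-score of peak minus minimum fluorescence over baseline after thallium stimulus; more negative B-score means stronger Kir2.1 block with less thallium influx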
Target sequence (P35561 whole entry, looked up): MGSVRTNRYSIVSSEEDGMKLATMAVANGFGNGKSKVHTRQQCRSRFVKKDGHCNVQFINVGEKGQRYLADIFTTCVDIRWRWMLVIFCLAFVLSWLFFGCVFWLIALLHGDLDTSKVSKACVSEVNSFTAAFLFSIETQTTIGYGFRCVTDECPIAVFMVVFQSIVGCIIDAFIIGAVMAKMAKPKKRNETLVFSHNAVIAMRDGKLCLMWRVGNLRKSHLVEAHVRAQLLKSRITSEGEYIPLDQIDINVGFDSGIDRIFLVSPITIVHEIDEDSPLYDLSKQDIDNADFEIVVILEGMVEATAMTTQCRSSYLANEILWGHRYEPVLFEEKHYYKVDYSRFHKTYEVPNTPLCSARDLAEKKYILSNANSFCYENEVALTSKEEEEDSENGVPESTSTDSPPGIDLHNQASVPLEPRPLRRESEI
KCNK3 block: human KCNK3 channel inhibitors, primary screen, CHO cells, FluxOR thallium flux, B-score; 340,000 compounds, 0.84% hits; Potassium channel subfamily K member 3 (Homo sapiens), O14649; FluxOR fluorescence; stronger effect = lower value; AID 602410, 2012; B-score at 10 µM;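 active = B-score under library mean minus 4 SD, starting fluorescence ratio at most library mean plus 5 SD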;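 also: more negative B-score means stronger inhibition of thallium flux through KCNK3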
KCNK9 block conf: KCNK9 potassium channel inhibitors, confirmation, HEK293 cells, thallium flux, duplicate; FluxOR thallium flux fluorescence; AID 492992, 2010; inhibition, % at 10 µM; 4,900 compounds, 43% hits; shares compounds with KCNK9 block;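 active = thallium signal inhibited by more than 5 SD of the compound-free buffer control wells, on both duplicate plates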
Kir2-1 spec: mouse Kir2.1 channel inhibition, confirmation, selectivity assay for KCNK9 modulator project, cell-based, HEK293, thallium flux. AID 492993, 2010. inhibition, % at 10 µM. 4,900 compounds, 4% hits. Kir2.1 cells, FluxOR thallium flux fluorescence. shares compounds with KCNK9 block;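 active = thallium signal drop more than 5 SD beyond the mean of the no-compound control wells, seen in both duplicate plates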;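 also: signal is fluorescence rise after thallium addition divided by baseline fluorescence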
KCNK9 uninduced: thallium flux in non-induced HEK293 cells, confirmation, counter-screen for KCNK9 inhibitor project, cell-based, second counter screen, non-induced KCNK9-HEK293; shares compounds with KCNK9 block; FluxOR thallium flux; inhibition, % at 10 µM; 4,900 compounds, 40% hits;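 active = thallium signal drop beyond 5 SD of the untreated control mean, on both duplicate plates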
Hits are given with their value.

N#Cc1c(Sc2ncc(C(F)(F)F)cc2Cl)nsc1C/C=N\OCc1ccccc1Br was read as KCNQ1 inh inactive, KCNK9 block inactive, hERG rescue inactive, KCNQ1 pot inactive, Kir21 block inactive, KCNK3 block inactive, KCNK9 block conf inactive, Kir2-1 spec inactive and KCNK9 uninduced inactive.
Screening COc1ccc(F)cc1C(=O)C1CCCN(Cc2cn(C)c3ccccc23)C1 (centres undefined) returned KCNQ1 inh inactive, KCNK9 block inactive, hERG rescue inactive, KCNQ1 pot inactive, Kir21 block inactive, KCNK3 block inactive, KCNK9 block conf inactive, Kir2-1 spec inactive and KCNK9 uninduced inactive.
`CCn1c(=O)c([N+](=O)[O-])c(NC2CCS(=O)(=O)C2)c2ccccc21` (centres undefined) gave KCNQ1 inh inactive, KCNK9 block inactive, hERG rescue inactive, KCNQ1 pot inactive, Kir21 block inactive and KCNK3 block inactive.
Screening C[C@@H](Oc1ccccc1)c1nnn(Cc2ccccc2)c1-c1c([C@@H](C)Oc2ccccc2)nnn1Cc1ccccc1 returned KCNQ1 inh inactive, KCNK9 block -12, hERG rescue inactive, KCNQ1 pot inactive, Kir21 block inactive, KCNK9 block conf inactive, Kir2-1 spec inactive and KCNK9 uninduced 36%.
For Cc1[nH]c2ccccc2c1CCN(Cc1cccs1)C(=S)Nc1ccccc1 the results were KCNQ1 inh inactive, KCNK9 block -8.18, hERG rescue inactive, KCNQ1 pot inactive, Kir21 block inactive, KCNK3 block inactive, KCNK9 block conf 33.5%, Kir2-1 spec inactive and KCNK9 uninduced 31.0%.
Screening COc1cccc(NC(=O)NC2(C(=O)N3CCN(C)CC3)CCCCC2)c1 returned KCNQ1 inh inactive, KCNK9 block inactive, hERG rescue inactive, KCNQ1 pot inactive, Kir21 block inactive and KCNK3 block inactive.
Cc1ccc(NC(=O)c2cc(C)n(-c3ccccc3)c2C)cc1 was read as KCNQ1 inh inactive, KCNK9 block inactive, hERG rescue inactive, KCNQ1 pot inactive, Kir21 block inactive, KCNK3 block inactive, KCNK9 block conf inactive, Kir2-1 spec inactive and KCNK9 uninduced inactive.
Screening COc1ccc2nc(NC(=O)Nc3ccccc3)sc2c1 returned KCNQ1 inh inactive, KCNK9 block inactive, hERG rescue inactive, KCNQ1 pot inactive, Kir21 block inactive and KCNK3 block inactive.
O=C(CSCc1ccc(Cl)cc1)NCCSCc1ccco1 was read as KCNQ1 inh inactive, KCNK9 block inactive, hERG rescue inactive, KCNQ1 pot inactive, Kir21 block inactive, KCNK3 block inactive, KCNK9 block conf inactive, Kir2-1 spec inactive and KCNK9 uninduced inactive.
For CCCN1CCC(=O)N([C@H](CO)CC(C)C)CC1 the results were KCNQ1 inh inactive, KCNK9 block inactive, hERG rescue inactive, KCNQ1 pot inactive, Kir21 block inactive and KCNK3 block inactive.
For COc1ccccc1NC(=O)c1sc2ncn(Cc3cccc4ccccc34)c(=O)c2c1C the results were KCNQ1 inh inactive, KCNK9 block inactive, hERG rescue inactive, KCNQ1 pot inactive, Kir21 block inactive and KCNK3 block inactive.
Screening CC(C)(C)n1nc2c(c1NC(=O)COc1ccc(Cl)cc1)CSC2 returned KCNQ1 inh inactive, KCNK9 block -11, hERG rescue inactive, KCNQ1 pot inactive, Kir21 block inactive, KCNK3 block inactive, KCNK9 block conf 45%, Kir2-1 spec inactive and KCNK9 uninduced 50%.
`COc1cc(CN2CCCC(C(=O)c3ccc4c5c(cccc35)CC4)C2)cc(OC)c1O` (centres undefined) gave KCNQ1 inh inactive, KCNK9 block inactive, hERG rescue inactive, KCNQ1 pot inactive, Kir21 block inactive, KCNK3 block inactive, KCNK9 block conf inactive, Kir2-1 spec inactive and KCNK9 uninduced inactive.
Cc1ccc2oc(C(=O)N(Cc3ccc(N(C)C)cc3)CC3CCCO3)c(C)c2c1 (centres undefined) was read as KCNQ1 inh inactive, KCNK9 block inactive, hERG rescue inactive, KCNQ1 pot inactive, Kir21 block inactive, KCNK3 block inactive, KCNK9 block conf inactive, Kir2-1 spec inactive and KCNK9 uninduced inactive.
CC(C)n1nc(C(=O)Nc2nc3ccccc3[nH]2)c2ccccc2c1=O was read as KCNQ1 inh inactive, KCNK9 block inactive, hERG rescue inactive, KCNQ1 pot inactive, Kir21 block inactive and KCNK3 block inactive.
Screening O=c1c2ccccc2c(-c2ccccc2)nn1Cc1c(Cl)cccc1Cl returned KCNQ1 inh inactive, KCNK9 block -10.1, hERG rescue inactive, KCNQ1 pot inactive, Kir21 block inactive, KCNK3 block inactive, KCNK9 block conf 33.0%, Kir2-1 spec inactive and KCNK9 uninduced 35.5%.
Nc1nc(-c2ccc(Oc3ccccc3)cc2)c(CC(=O)O)s1 was read as KCNQ1 inh inactive, KCNK9 block inactive, hERG rescue inactive, KCNQ1 pot inactive, Kir21 block inactive and KCNK3 block inactive.
Screening CCCC(=O)Nc1nnc(S(=O)(=O)N(CC)c2ccc(OC)cc2)s1 returned KCNQ1 inh inactive, KCNK9 block inactive, hERG rescue inactive, KCNQ1 pot inactive, Kir21 block inactive and KCNK3 block inactive.
`Cc1cc(OCCN2CCC(Cc3ccccc3)CC2)ccc1[N+](=O)[O-]` gave KCNQ1 inh inactive, KCNK9 block inactive, hERG rescue inactive, KCNQ1 pot inactive, Kir21 block inactive, KCNK3 block inactive, KCNK9 block conf inactive, Kir2-1 spec inactive and KCNK9 uninduced inactive.
For CCOC(=O)C1(Cc2cccc(OC)c2)CCN(Cc2cccn2-c2ccccn2)CC1 the results were KCNQ1 inh inactive, KCNK9 block inactive, hERG rescue inactive, KCNQ1 pot inactive, Kir21 block inactive and KCNK3 block inactive.
Screening O=C(Nc1ccc(NC(=O)c2cc([N+](=O)[O-])ccc2N2CCOCC2)cc1)c1cccs1 returned KCNQ1 inh inactive, KCNK9 block inactive, hERG rescue inactive, KCNQ1 pot inactive, Kir21 block inactive and KCNK3 block inactive.

High-throughput results as filed in PubChem BioAssay.
